Reference: ChEMBL document CHEMBL4431374, “Synthesis and Antitubercular Activity of New Benzo[b]thiophenes” (ACS Med Chem Lett, 2016)
In brackets after ≈: the same amount, converted by molar mass.

Tests used:
[1] = system: Mycobacterium tuberculosis; assay: Antitubercular activity against dormant Mycobacterium tuberculosis H37Ra ATCC 25177 at 3 to 30 ug/ml after 12 days by XTT reduction menadione assay; type: functional; set-up: scale not given: the % may be the effect or the level left
[2] = (§1) Cytotoxicity against human HeLa cells assessed as growth inhibition after 72 hrs by MTT assay; type: cell-based; details: HeLa cells
HeLa = assay: as §1; type: cell-based; details: hela, 72 h
[3] = (§2) Cytotoxicity against human PANC1 cells assessed as growth inhibition after 90 hrs by MTT assay; type: cell-based, PANC-1; details: PANC-1 cells
PANC-1 = assay: as §2; type: cell-based; details: panc-1, 90 h
[4] = (§3) Cytotoxicity against human THP1 cells assessed as growth inhibition after 72 hrs by MTT assay; type: cell-based, THP-1; details: THP-1 cells
THP-1 = assay: as §3; type: cell-based; details: thp-1, 72 h
[5] = system: Mycobacterium tuberculosis; assay: Antitubercular activity against active Mycobacterium tuberculosis H37Ra ATCC 25177 infected in human THP1 cells after 8 days by nitrate reductase assay; type: functional; details: H37Ra ATCC 25177, 192 h
[6] = system: Mycobacterium tuberculosis; assay: Antitubercular activity against dormant Mycobacterium tuberculosis H37Ra ATCC 25177 infected in human THP1 cells after 12 days by nitrate reductase assay; type: functional; details: H37Ra ATCC 25177, 288 h
[7] = system: Mycobacterium tuberculosis; assay: Antitubercular activity against active Mycobacterium tuberculosis H37Ra ATCC 25177 after 8 days by XTT reduction menadione assay; type: functional; details: H37Ra ATCC 25177, 192 h
In short: (§4)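 H37Ra was tested by microdilution in 96-well plates, at 30–0.001 μg/mL in one-third dilutions. Each plate carried a rifampicin and isoniazid dilution series as positive controls. Growth was scored by XTT reduction menadione assay (XRMA) and cross-checked by a final absorbance reading at 600 nm.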

[8] = system: Mycobacterium tuberculosis; assay: Antitubercular activity against dormant Mycobacterium tuberculosis H37Ra ATCC 25177 after 12 days by XTT reduction menadione assay; type: functional; details: H37Ra ATCC 25177, 288 h; in short: as §4
[9] = Selectivity index, ratio of GI50 for human THP1 cells to MIC90 for active Mycobacterium bovis BCG ATCC 35734; type: toxicity; details: THP-1 cells, read-out: Selectivity Index
[10] = Selectivity index, ratio of GI50 for human THP1 cells to MIC90 for dormant Mycobacterium bovis BCG ATCC 35734; type: toxicity; details: THP-1 cells, read-out: Selectivity Index
[11] = Selectivity index, ratio of GI50 for human PANC1 cells to MIC90 for dormant Mycobacterium bovis BCG ATCC 35734; type: toxicity; details: PANC-1 cells, read-out: Selectivity Index
[12] = Selectivity index, ratio of GI50 for human HeLa cells to MIC90 for active Mycobacterium bovis BCG ATCC 35734; type: toxicity; details: read-out: Selectivity Index
[13] = Selectivity index, ratio of GI50 for human HeLa cells to MIC90 for dormant Mycobacterium bovis BCG ATCC 35734; type: toxicity; details: read-out: Selectivity Index
[14] = Selectivity index, ratio of GI50 for human PANC1 cells to MIC90 for active Mycobacterium bovis BCG ATCC 35734; type: toxicity; details: PANC-1 cells, read-out: Selectivity Index
[15] = Selectivity index, ratio of GI50 for human THP1 cells to MIC90 for active Mycobacterium tuberculosis H37Ra ATCC 25177; type: toxicity; details: THP-1 cells, read-out: Selectivity Index
[16] = Selectivity index, ratio of GI50 for human THP1 cells to MIC90 for dormant Mycobacterium tuberculosis H37Ra ATCC 25177; type: toxicity; details: THP-1 cells, read-out: Selectivity Index
[17] = Antioxidant activity assessed as DPPH radical scavenging activity after 30 mins by spectrophotometric method; type: functional

## O=C(CC(=O)c1cc(Cl)ccc1O)c1cc2ccccc2s1
[1]
  Activity: >92%
[2]
  GI50 at 72 h: 4.42 µg/mL (≈ 13.4 µM)
HeLa
  GI90: 8.24 µg/mL (≈ 24.9 µM)
[3]
  GI50 at 90 h: 8.44 µg/mL (≈ 25.5 µM)
PANC-1
  GI90: 26.03 µg/mL (≈ 78.7 µM)
[4]
  GI50 at 72 h: 7.48 µg/mL (≈ 22.6 µM)
THP-1
  GI90: > 30 µg/mL
[5]
  MIC90: 2.83 µg/mL (≈ 8.56 µM)
[6]
  MIC90: 0.91 µg/mL (≈ 2.75 µM)
[7]
  MIC90: 3.29 µg/mL (≈ 9.95 µM)
[8]
  MIC90: 2.79 µg/mL (≈ 8.43 µM)

## Cc1ccc2oc(-c3cc4ccccc4s3)cc(=O)c2c1
[2]
  GI50 at 72 h: 15.6 µg/mL (≈ 53.2 µM)
HeLa
  GI90: 27.8 µg/mL (≈ 95.1 µM)
[3]
  GI50 at 90 h: 12.9 µg/mL (≈ 44 µM)
PANC-1
  GI90: 29.75 µg/mL (≈ 102 µM)
[4]
  GI50 at 72 h: > 100 µg/mL
THP-1
  GI90: > 100 µg/mL
[5]
  MIC90: 8.39 µg/mL (≈ 28.7 µM)
[6]
  MIC90: 2.76 µg/mL (≈ 9.44 µM)
[7]
  MIC90: 28.9 µg/mL (≈ 98.7 µM)
[8]
  MIC90: 30 µg/mL (≈ 103 µM)
[9]
  selectivity ratio: > 22
[10]
  selectivity ratio: > 22
[11]
  selectivity ratio: > 20
[12]
  selectivity ratio: > 20
[13]
  selectivity ratio: > 20
[14]
  selectivity ratio: > 20

## O=C(CC(=O)c1cc(Br)ccc1O)c1cc2ccccc2s1
[1]
  Activity: >92%
[2]
  GI50 at 72 h: 6.75 µg/mL (≈ 18 µM)
HeLa
  GI90: 20.28 µg/mL (≈ 54 µM)
[3]
  GI50 at 90 h: 18.3 µg/mL (≈ 48.8 µM)
PANC-1
  GI90: > 30 µg/mL
[4]
  GI50 at 72 h: > 100 µg/mL
THP-1
  GI90: > 100 µg/mL
[5]
  MIC90: 4.94 µg/mL (≈ 13.2 µM)
[6]
  MIC90: 3.91 µg/mL (≈ 10.4 µM)
[7]
  MIC90: 2.87 µg/mL (≈ 7.65 µM)
[8]
  MIC90: 2.63 µg/mL (≈ 7.01 µM)
[11]
  selectivity ratio: > 10
[14]
  selectivity ratio: > 10

## Cc1ccc(O)c(C(=O)CC(=O)c2cc3ccccc3s2)c1
[2]
  GI50 at 72 h: 7.12 µg/mL (≈ 22.9 µM)
HeLa
  GI90: > 30 µg/mL
[3]
  GI50 at 90 h: 15.8 µg/mL (≈ 51 µM)
PANC-1
  GI90: > 30 µg/mL
[4]
  GI50 at 72 h: > 100 µg/mL
THP-1
  GI90: > 100 µg/mL
[11]
  selectivity ratio: > 10

## Cc1cc(O)c(C(=O)CC(=O)c2cc3ccccc3s2)cc1Cl
[2]
  GI50 at 72 h: > 100 µg/mL
HeLa
  GI90: > 100 µg/mL
[3]
  GI50 at 90 h: 20.4 µg/mL (≈ 59 µM)
PANC-1
  GI90: > 30 µg/mL
[4]
  GI50 at 72 h: > 100 µg/mL
THP-1
  GI90: > 100 µg/mL
[9]
  selectivity ratio: > 22
[10]
  selectivity ratio: > 22

## Cc1cc2oc(-c3cc4ccccc4s3)cc(=O)c2cc1Cl
[2]
  GI50 at 72 h: 21.2 µg/mL (≈ 64.9 µM)
HeLa
  GI90: > 30 µg/mL
[3]
  GI50 at 90 h: > 100 µg/mL
PANC-1
  GI90: > 100 µg/mL
[4]
  GI50 at 72 h: > 100 µg/mL
THP-1
  GI90: > 100 µg/mL
[5]
  MIC90: 7.67 µg/mL (≈ 23.5 µM)
[6]
  MIC90: 2.18 µg/mL (≈ 6.67 µM)
[7]
  MIC90: 25.4 µg/mL (≈ 77.6 µM)
[8]
  MIC90: 24.3 µg/mL (≈ 74.5 µM)
[15]
  selectivity ratio: > 30
[16]
  selectivity ratio: > 30
[9]
  selectivity ratio: > 30
[10]
  selectivity ratio: > 30
[12]
  selectivity ratio: > 35
[13]
  selectivity ratio: > 35

## O=C(CC(=O)c1cc(Cl)cc(Cl)c1O)c1cc2ccccc2s1
[2]
  GI50 at 72 h: > 100 µg/mL
HeLa
  GI90: > 100 µg/mL
[3]
  GI50 at 90 h: 26.2 µg/mL (≈ 71.8 µM)
PANC-1
  GI90: > 30 µg/mL
[4]
  GI50 at 72 h: > 100 µg/mL
THP-1
  GI90: > 100 µg/mL
[11]
  selectivity ratio: > 10

## O=C(CC(=O)c1ccccc1O)c1cc2ccccc2s1
[1]
  Activity: >92%
[2]
  GI50 at 72 h: 7.86 µg/mL (≈ 26.5 µM)
HeLa
  GI90: > 30 µg/mL
[3]
  GI50 at 90 h: 7.77 µg/mL (≈ 26.2 µM)
PANC-1
  GI90: > 30 µg/mL
[4]
  GI50 at 72 h: > 100 µg/mL
THP-1
  GI90: > 100 µg/mL
[5]
  MIC90: 2.96 µg/mL (≈ 9.99 µM)
[6]
  MIC90: 1.82 µg/mL (≈ 6.14 µM)
[7]
  MIC90: 25.2 µg/mL (≈ 84.9 µM)
[8]
  MIC90: 2.05 µg/mL (≈ 6.92 µM)

## Cc1ccc(C(=O)CC(=O)c2cc3ccccc3s2)c(O)c1
[17]
  EC50: 20 µg/mL (≈ 64.4 µM)
[1]
  Activity: >92%
[2]
  GI50 at 72 h: 23.1 µg/mL (≈ 74.5 µM)
HeLa
  GI90: > 30 µg/mL
[3]
  GI50 at 90 h: 9.24 µg/mL (≈ 29.8 µM)
PANC-1
  GI90: > 30 µg/mL
[4]
  GI50 at 72 h: > 100 µg/mL
THP-1
  GI90: > 100 µg/mL
[5]
  MIC90: 25.8 µg/mL (≈ 83.3 µM)
[6]
  MIC90: 2.61 µg/mL (≈ 8.41 µM)
[7]
  MIC90: 5.45 µg/mL (≈ 17.6 µM)
[8]
  MIC90: 4.41 µg/mL (≈ 14.2 µM)
[12]
  selectivity ratio: > 13
[13]
  selectivity ratio: > 13

## NNC(=O)c1ccncc1 [ISONIAZID]
[5]
  MIC90: 0.05 µg/mL (≈ 0.365 µM)
[6]
  MIC90: 0.075 µg/mL (≈ 0.547 µM)
[7]
  MIC90: 0.074 µg/mL (≈ 0.54 µM)
[8]
  MIC90: 0.075 µg/mL (≈ 0.547 µM)

## CC(=O)O[C@H]1C(=O)[C@@]2(C)[C@H]([C@H](OC(=O)c3ccccc3)[C@]3(O)C[C@H](OC(=O)[C@H](O)[C@@H](NC(=O)c4ccccc4)c4ccccc4)C(C)=C1C3(C)C)[C@]1(OC(C)=O)CO[C@@H]1C[C@@H]2O [PACLITAXEL]
[2]
  GI50 at 72 h: 0.004 µg/mL (≈ 0.00468 µM)
HeLa
  GI90: 0.075 µg/mL (≈ 0.0878 µM)
[3]
  GI50 at 90 h: 0.127 µg/mL (≈ 0.149 µM)
PANC-1
  GI90: 5.715 µg/mL (≈ 6.69 µM)
[4]
  GI50 at 72 h: 0.133 µg/mL (≈ 0.156 µM)
THP-1
  GI90: 5.81 µg/mL (≈ 6.8 µM)

## CO[C@H]1/C=C/O[C@@]2(C)Oc3c(C)c(O)c4c(O)c(c(/C=N/N5CCN(C)CC5)c(O)c4c3C2=O)NC(=O)/C(C)=C\C=C\[C@H](C)[C@H](O)[C@@H](C)[C@@H](O)[C@@H](C)[C@H](OC(C)=O)[C@@H]1C [RIFAMPIN]
[5]
  MIC90: 0.5 µg/mL (≈ 0.608 µM)
[6]
  MIC90: 0.8 µg/mL (≈ 0.972 µM)
[7]
  MIC90: 0.048 µg/mL (≈ 0.0583 µM)
[8]
  MIC90: 0.043 µg/mL (≈ 0.0523 µM)
